Entries after “also recorded” stand apart in the source; their conditions may differ. Each block holds one molecule with its values, some of them ahead of it.
Legend:
[1] = test system: HIF-1α protein; test: Western blot for nuclear HIF-1α protein in T47D cells; assay type: cell-based, human; conditions: T47D nuclear extract; for effect on induction of HIF-1α protein by hypoxia: 4 h hypoxia (1% O2)
How it was run: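 T47D cells plated at 10 × 10^6 per 100 mm dish for 16 h. Test compound given 30 min at 37°C, then 10 μM 1,10-phenanthroline or 1% O2 for 4 h. Nuclear extracts (60 μg protein) run on 8% SDS-PAGE and blotted to nitrocellulose. Probed with anti-HIF-1α monoclonal antibody (1:500, 1 h, RT), then HRP anti-mouse (1:30,000, 40 min), with chemiluminescent detection.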

[2] = test system: HIF-1; test: T47D cell-based reporter assay for HIF-1 activity; design: species or system human
How it was run: (§1)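 PC-3 or T47D cells in DMEM/F12 with 10% FCS were transiently transfected with the HIF-1 reporter pHRE3-TK-luc. HIF-1 was induced by hypoxia (1% O2) or 10 μM 1,10-phenanthroline with test compound present. % inhibition = (1 − treated/induced luminescence) × 100. IC50 from concentration-response data, one experiment in triplicate. Potency given as fold change in IC50 relative to a reference analogue.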

[3] = test system: PC-3 cells; test: Cell proliferation/viability assay, PC-3; assay type: cell-based, human; conditions: normoxic or hypoxic conditions, data not shown
How it was run: (§2)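 Cells kept in DMEM/F12 with 10% FCS and antibiotics at 37°C. Plated at 30,000 cells/well and left overnight, then given test compound in serum-free medium. After 30 min, incubated 48 h under normoxia (5% CO2/95% air) or hypoxia (1% O2/5% CO2/94% N2). Viability read by neutral red or by sulforhodamine B (TCA fix, 0.4% dye, Tris extraction, A490 minus A690). Reported as % inhibition versus control.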

[4] = test system: NADH-ubiquinone oxidoreductase (complex I); test: Respiration of digitonin-permeabilized T47D cells, complex I substrates; assay type: cell-based, human; conditions: malate and pyruvate
[5] = test system: MDA-MB-231 cells; test: Cell proliferation/viability assay, MDA-MB-231; assay type: cell-based, human; conditions: normoxic or hypoxic conditions, data not shown
How it was run: as §2

[6] = test system: VEGF; test: ELISA assay for secreted VEGF protein in T47D cells; assay type: cell-based, human; conditions: 16 h; for effect on hypoxic induction of secreted VEGF protein: hypoxia (1% O2)
How it was run: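 T47D cells plated at 356,000/well and incubated overnight at 37°C. Test compound added in serum-free DMEM/F12. After 30 min in air, treatment continued 16 h under 1% O2/5% CO2/94% N2 or with 10 μM 1,10-phenanthroline. Secreted VEGF in conditioned medium measured by ELISA and normalised to total lysate protein (BCA assay).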

[7] = test system: pGL3-Control construct; test: Luciferase expression from control construct pGL3-Control in T47D cells; assay type: cell-based, human; conditions: for IC50: Homo sapiens, T47D, read-out: IC50 on luciferase expression from pGL3-control
How it was run: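 T47D cells in DMEM/F12 with 10% FCS were transiently transfected with the constitutive pGL3-Control luciferase construct. Cells were treated with test compound and exposed to hypoxia (1% O2). Luciferase read-out as % inhibition = (1 − treated/induced light output) × 100. IC50 taken from concentration-response data, one experiment in triplicate.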

[8] = test system: HIF-1; test: PC-3 cell-based reporter assay for HIF-1 activity; design: species or system human
How it was run: as §1

SMILES: C/C(=C\CCc1ccoc1)CC/C=C(\C)CCCC1=CC(=O)OC1 [Compound 6, furospongolide]
effect on induction of HIF-1α protein by 1,10-phenanthroline ([1]; 4 h 1,10-phenanthroline 10 μM): only weakly inhibited
effect on induction of HIF-1α protein by hypoxia [1]: blocked the induction of HIF-1α protein by hypoxia; also recorded: blocks the induction of nuclear HIF-1 α protein accumulation
effect on induction of HIF-1α protein by hypoxia ([1]; listed as Furospongolide): inhibiting the hypoxic induction of HIF-1α protein
selectivity towards HIF-1 inhibition relative to suppression of hypoxic T47D cell proliferation/viability [2]: more than 10 fold
effect on cell proliferation/viability [3]: Neither 6 nor the 6/6a mixture affected
effect on complex I-mediated mitochondrial respiration [4]: selectively inhibits mitochondrial complex I-mediated respiration; also recorded: disrupting complex I
effect on cell proliferation/viability [5]: Neither 6 nor the 6/6a mixture affected
effect on increase in secreted VEGF protein level caused by 1,10-phenanthroline ([6]; 30 μM, 1,10-phenanthroline (10 μM)): did not affect
effect on hypoxic induction of secreted VEGF protein [6]: decreased hypoxic induction of secreted VEGF proteins in a concentration-dependent manner; also recorded: inhibits hypoxic induction of HIF-1 target VEGF protein
effect on hypoxic induction of secreted VEGF protein ([6]; listed as Furospongolide): blocked the induction

SMILES: CC(=O)C1=CC[C@H]2[C@]3(C)CC[C@H]4C(C)(C)CCC[C@]4(CO)[C@H]3C[C@H](O)[C@]2(C)[C@H]1C=O [Compound 7, 22-Hydroxy-24-methyl-12α-hydroxy-24-oxoscalar-16-en-25-al]
effect on luciferase expression from control construct pGL3-Control ([7]; Figure 1B, 1D): suppressed luciferase expression

IC50 [7]: 23 µM
SMILES: COC(=O)[C@]12CCCC(C)(C)[C@@H]1CC[C@@]1(C)[C@@H]3CC=C(C(C)=O)[C@H](C=O)[C@@]3(C)C(=O)C[C@@H]12 [Compound 8, 24-methyl-12,24,25-trioxoscalar-16-en-22-oate]
reduction in potency of HIF-1 inhibition in comparison to 7 [2]: 5 to 7 fold
reduction in potency of HIF-1 inhibition in comparison to 7 [8]: 11 to 15 fold

IC50 [7]: 2.6 µM
SMILES: CC(=O)C1=CC[C@H]2[C@]3(C)CC[C@H]4C(C)(C)CCC[C@]4(CO)[C@H]3CC(=O)[C@]2(C)[C@H]1C=O [Compound 9, 22-hydroxy-24-methyl-12,24-dioxoscalar-16-en-25-al]

SMILES: C=C(C)[C@H]1Cc2c(ccc3c2O[C@@H]2COc4cc(OC)c(OC)cc4[C@@H]2C3=O)O1 [rotenone, reference compound]
effect on complex I-mediated mitochondrial respiration [4]: inhibited

From PMC2893247 (Journal of natural products, 2008)
